Entries after “also recorded” stand apart in the source; their conditions may differ. Where no end group is shown, it is not given here. The star is where a group is joined. 5FAM = O=C1OC2(c3ccc(O)cc3Oc3cc(O)ccc32)c2ccc(C(=O)*)cc21
Columns and labels:
[1] = Gel filtration, Hiload 16/600 Superdex 200; assay type: physicochemical
How it was run: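 After His‐tag removal with TEV protease, untagged 14‐3‐3ζ WT or mutant protein from E. coli BL21 DE3 was run on the Superdex 200 column in 50 mM Tris/Cl pH 8.0, 400 mM NaCl, 10% glycerol. Peak fractions collected and elution profile recorded.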

[2] = Oligomeric status by native PAGE; assay type: physicochemical; details: 15 μg protein, 10% native gel (legend: 12%), Coomassie blue
How it was run: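 Purified untagged 14‐3‐3ζ WT and mutant apoproteins (E. coli‐expressed, Ni‐NTA plus size exclusion, TEV‐cleaved), buffer‐exchanged into 50 mM Na‐HEPES pH 8.0, 150 mM NaCl, 10% glycerol, then run under nondenaturing conditions. Migration read as monomer or dimer.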

14‐3‐3 [3] = details: cited from earlier work
14-3-3ζ E180A = target: T1, 14-3-3ζ E180A (human, UniProt P63104 1-245, E180A); experiment: fluorescence polarisation
T1 sequence (looked up): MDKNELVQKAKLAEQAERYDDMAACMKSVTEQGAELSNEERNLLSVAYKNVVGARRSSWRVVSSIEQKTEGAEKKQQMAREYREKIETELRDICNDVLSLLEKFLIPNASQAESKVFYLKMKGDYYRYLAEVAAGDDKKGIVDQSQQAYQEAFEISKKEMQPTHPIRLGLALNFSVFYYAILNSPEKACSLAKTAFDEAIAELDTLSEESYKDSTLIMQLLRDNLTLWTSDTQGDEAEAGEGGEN

14-3-3ζ WT = target: T2, 14-3-3ζ WT (human, UniProt P63104 1-245); experiment: fluorescence polarisation
T2 sequence (looked up): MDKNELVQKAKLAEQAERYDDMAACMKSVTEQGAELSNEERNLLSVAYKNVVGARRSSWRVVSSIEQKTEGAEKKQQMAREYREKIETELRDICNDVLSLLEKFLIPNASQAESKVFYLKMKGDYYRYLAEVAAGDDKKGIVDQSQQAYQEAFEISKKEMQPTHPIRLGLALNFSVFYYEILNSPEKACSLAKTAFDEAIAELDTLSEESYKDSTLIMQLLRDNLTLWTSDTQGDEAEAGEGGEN

14-3-3ζ R55A = target: T3, 14-3-3ζ R55A (human, UniProt P63104 1-245, R55A); experiment: MST
T3 sequence (looked up): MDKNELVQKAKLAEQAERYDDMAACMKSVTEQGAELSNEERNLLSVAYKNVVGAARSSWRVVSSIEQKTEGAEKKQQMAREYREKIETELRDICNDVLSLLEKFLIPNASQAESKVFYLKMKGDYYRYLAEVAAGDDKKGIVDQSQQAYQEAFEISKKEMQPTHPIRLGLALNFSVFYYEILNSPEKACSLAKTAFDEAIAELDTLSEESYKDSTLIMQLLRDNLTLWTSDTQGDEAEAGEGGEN

14-3-3ζ Y82A = target: T4, 14-3-3ζ Y82A (human, UniProt P63104 1-245, Y82A); experiment: MST
T4 sequence (looked up): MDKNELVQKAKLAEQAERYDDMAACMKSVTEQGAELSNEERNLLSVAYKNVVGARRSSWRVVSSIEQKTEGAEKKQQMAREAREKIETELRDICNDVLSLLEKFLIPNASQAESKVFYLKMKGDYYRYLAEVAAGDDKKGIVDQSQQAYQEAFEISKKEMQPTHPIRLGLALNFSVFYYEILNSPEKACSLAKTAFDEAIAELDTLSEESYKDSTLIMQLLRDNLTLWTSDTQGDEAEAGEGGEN

[4] = target: T5, 14-3-3ζ WT (human), P63104; experiment: native gel or EMSA; details: remark: other sources report otherwise
T5 chain: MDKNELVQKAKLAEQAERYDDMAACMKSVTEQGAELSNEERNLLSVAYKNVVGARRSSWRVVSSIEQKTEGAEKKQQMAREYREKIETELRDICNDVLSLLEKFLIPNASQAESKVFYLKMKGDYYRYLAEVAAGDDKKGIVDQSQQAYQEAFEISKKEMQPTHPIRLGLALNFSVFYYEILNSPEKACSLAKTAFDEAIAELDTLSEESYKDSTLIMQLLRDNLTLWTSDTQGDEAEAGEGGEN

[5] = Thermal stability by nano‐DSF; assay type: physicochemical
[6] = tested on: FAM‐labeled peptides (mode2 phosphopeptide); experiment: Peptide binding ability of 14‐3‐3ζ mutant proteins by fluorescence polarization; details: FP; FAM‐labeled peptide 62.5 nM, protein 8 to 0.0625 μM, 25°C, 30 min
How it was run: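 Untagged 14‑3‑3ζ mutants (E. coli BL21 DE3; Ni‑NTA, SEC, TEV cleavage) in 50 mM Na‑HEPES pH 8.0, 150 mM NaCl, 10% glycerol. Protein titrated 8 to 0.0625 μM against constant 62.5 nM N‑terminal FAM‑labeled phosphopeptide. Incubated 30 min at 25°C in the dark before anisotropy reading; K_D fitted.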

[7] = tested on: 14‐3‐3ζ WT and mutant proteins; experiment: ATPase activity; assay type: biochemical, human; details: 10 μM protein, 1 mM ATP, 37°C, 2 h; three independent experiments
14‐3‐3 [8] = details: ref 16 (Ramteke et al.); cited from earlier work

14‐3‐3ζ WT: wild-type 14‐3‐3ζ protein expressed in E. coli
gel filtration elution volume [1]: 68 mL
migration on native PAGE / oligomeric state [2]: migrated as dimers

Nc1ncnc2c1ncn2[C@@H]1O[C@H](COP(=O)(O)O)[C@@H](O)[C@H]1O [AMP]
binding to 14‐3‐3 alone (14‐3‐3 [3]): Neither AMP nor the nonphospho ChREBP peptide alone can bind strongly to the 14‐3‐3
effect of AMP on 14‐3‐3‐ChREBP peptide complex (14‐3‐3 [3]): stabilizes 14‐3‐3‐ChREBP peptide‐complex

B1: FAM-labeled nonphosphorylated ExoS peptide (5FAM-QGLLDALDLAS) (peptide)
peptide: 5FAM-QGLLDALDLAS
binding result (14-3-3ζ E180A): binds
binding result (14-3-3ζ WT): binds
binding result (14-3-3ζ R55A): binds
binding result (14-3-3ζ Y82A): binds

B2: 14-3-3ζ WT, P63104 1-245 (natural protein)
chain: MDKNELVQKAKLAEQAERYDDMAACMKSVTEQGAELSNEERNLLSVAYKNVVGARRSSWRVVSSIEQKTEGAEKKQQMAREYREKIETELRDICNDVLSLLEKFLIPNASQAESKVFYLKMKGDYYRYLAEVAAGDDKKGIVDQSQQAYQEAFEISKKEMQPTHPIRLGLALNFSVFYYEILNSPEKACSLAKTAFDEAIAELDTLSEESYKDSTLIMQLLRDNLTLWTSDTQGDEAEAGEGGEN
stoichiometry N [4]: 2

B3: E180AN173V: 14‐3‐3ζ double mutant (protein)
chain: MDKNELVQKAKLAEQAERYDDMAACMKSVTEQGAELSNEERNLLSVAYKNVVGARRSSWRVVSSIEQKTEGAEKKQQMAREYREKIETELRDICNDVLSLLEKFLIPNASQAESKVFYLKMKGDYYRYLAEVAAGDDKKGIVDQSQQAYQEAFEISKKEMQPTHPIRLGLALVFSVFYYAILNSPEKACSLAKTAFDEAIAELDTLSEESYKDSTLIMQLLRDNLTLWTSDTQGDEAEAGEGGEN
modifications: left off: His6, end not stated, cleaved
thermal stability (in words) [5]: most unstable and prone to aggregation
migration on native PAGE / oligomeric state [2]: migrated as dimers

B4: Y82A: 14‐3‐3ζ mutant, monomer, ATPase null mutant (protein)
chain: MDKNELVQKAKLAEQAERYDDMAACMKSVTEQGAELSNEERNLLSVAYKNVVGARRSSWRVVSSIEQKTEGAEKKQQMAREAREKIETELRDICNDVLSLLEKFLIPNASQAESKVFYLKMKGDYYRYLAEVAAGDDKKGIVDQSQQAYQEAFEISKKEMQPTHPIRLGLALNFSVFYYEILNSPEKACSLAKTAFDEAIAELDTLSEESYKDSTLIMQLLRDNLTLWTSDTQGDEAEAGEGGEN
modifications: left off: His6, end not stated, cleaved
peptide binding of 14‐3‐3ζ mutant protein (in words) [6]: bound the peptide with comparable affinity to the WT; also recorded: bind all peptides with the same affinity as the WT
ATPase activity (in words, compared with WT) [7]: near background luminescence readings‐ it is practically an ATPase null mutant
gel filtration elution volume [1]: 74 mL
migration on native PAGE / oligomeric state [2]: could be monomeric in nature

B5: D124A (protein)
chain: MDKNELVQKAKLAEQAERYDDMAACMKSVTEQGAELSNEERNLLSVAYKNVVGARRSSWRVVSSIEQKTEGAEKKQQMAREYREKIETELRDICNDVLSLLEKFLIPNASQAESKVFYLKMKGAYYRYLAEVAAGDDKKGIVDQSQQAYQEAFEISKKEMQPTHPIRLGLALNFSVFYYEILNSPEKACSLAKTAFDEAIAELDTLSEESYKDSTLIMQLLRDNLTLWTSDTQGDEAEAGEGGEN
modifications: left off: His6, end not stated, cleaved
peptide binding of 14‐3‐3ζ mutant protein (in words) [6]: defective in peptide binding
ATPase activity (in words, compared with WT) [7]: higher than that of the WT protein; also recorded: enhanced ATPase activity
migration on native PAGE / oligomeric state [2]: migrated as dimers
ATPase activity (earlier study) (14‐3‐3 [8]): increase in ATPase activity

B6: N173V (protein)
chain: MDKNELVQKAKLAEQAERYDDMAACMKSVTEQGAELSNEERNLLSVAYKNVVGARRSSWRVVSSIEQKTEGAEKKQQMAREYREKIETELRDICNDVLSLLEKFLIPNASQAESKVFYLKMKGDYYRYLAEVAAGDDKKGIVDQSQQAYQEAFEISKKEMQPTHPIRLGLALVFSVFYYEILNSPEKACSLAKTAFDEAIAELDTLSEESYKDSTLIMQLLRDNLTLWTSDTQGDEAEAGEGGEN
modifications: left off: His6, end not stated, cleaved
peptide binding of 14‐3‐3ζ mutant protein (in words) [6]: defective in peptide binding assays; also recorded: binds less well to the phosphopeptide ligands
ATPase activity (in words, compared with WT) [7]: had increased ATPase activity and has more affinity for ATP; also recorded: enhanced ATPase activity
thermal stability (in words) [5]: more stable than the D124A
migration on native PAGE / oligomeric state [2]: migrated as dimers

From PMC12429009 (The FASEB Journal, 2025)
